Laboratory results: ChEMBL document CHEMBL1128543, “Computer-aided design and synthesis of 5-substituted tryptamines and their pharmacology at the 5-HT1D receptor: discovery of compounds with potential anti-migraine properties” (J Med Chem, 1995)

Columns and labels:
[1] = target: Adrenergic receptor alpha-2 (Homo sapiens) (UniProt P08913+P18825+P18089); settings: Oryctolagus cuniculus; Saphenous vein
[2] = target: Histamine H1 receptor (Homo sapiens) (UniProt P35367); assay: Binding affinity against H1 receptor using rabbit saphenous vein assay.; assay type: tissue-based; settings: Oryctolagus cuniculus, target entry is the homologue from another species
[3] = target: 5-hydroxytryptamine receptor 1D (Homo sapiens) (UniProt P28221); assay: The compound was tested for binding affinity against 5-HT1D receptor; settings: Oryctolagus cuniculus
Procedure, shortened: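 Rabbit saphenous vein rings (male New Zealand White; 4–5 mm) mounted on tungsten wires in Krebs–Henseleit buffer, pH 7.4, 37 °C, gassed with 95% O2/5% CO2, at 2 g passive force. Pretreated for 30 min with pargyline (500 μM) and phenoxybenzamine (0.3 μM), then washed. Cumulative 5-HT curve, then after 60 min a test agonist curve. Potency is p[A50]; α is test maximum/5-HT maximum; n ≥ 3.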

D(1A) dopamine receptor = D(1A) dopamine receptor (Rattus norvegicus, UniProt P18901); assay: Binding affinity against dopamine receptor D1 in rat striatum using [3H]SCH-23390 as radioligand; assay type: tissue-based
Procedure, shortened: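 Displacement of [³H]SCH23390 (0.3 nM, about K_D) from rat striatum homogenate, with test compounds run in duplicate over a wide range. Incubation was 30 min at 27 °C in 50 mM Tris-HCl with 5 mM CaCl₂, 0.1% w/v ascorbate and 10 mM pargyline. Assays were filtered and washed with ice-cold buffer, and bound label was counted by scintillation. Results are pK_i or pIC₅₀, n ≥ 3.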

Oryctolagus cuniculus [4] = species: Oryctolagus cuniculus; assay: Binding affinity against 5-hydroxytryptamine 4 receptor using rabbit saphenous vein assay.; assay type: tissue-based
[5] = target: T1, Adrenergic receptor alpha-2 (Rattus norvegicus, UniProt P22086+P19328+P22909); assay: Binding affinity against Alpha-2 adrenergic receptor in rat cortex using [3H]-idazoxan as radioligand
T1 sequence (P22086 whole entry): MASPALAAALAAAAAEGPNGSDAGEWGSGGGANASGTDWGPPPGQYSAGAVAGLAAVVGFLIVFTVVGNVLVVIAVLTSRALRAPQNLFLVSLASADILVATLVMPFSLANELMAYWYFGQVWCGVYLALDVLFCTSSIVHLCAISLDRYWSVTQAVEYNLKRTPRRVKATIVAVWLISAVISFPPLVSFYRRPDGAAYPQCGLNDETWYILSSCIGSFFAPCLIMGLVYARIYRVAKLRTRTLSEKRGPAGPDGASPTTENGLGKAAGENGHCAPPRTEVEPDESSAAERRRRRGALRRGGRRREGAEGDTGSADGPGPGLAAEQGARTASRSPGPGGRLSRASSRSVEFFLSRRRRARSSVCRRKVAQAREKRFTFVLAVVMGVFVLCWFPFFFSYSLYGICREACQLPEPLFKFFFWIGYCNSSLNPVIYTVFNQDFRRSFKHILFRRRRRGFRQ
T1 sequence (P19328 whole entry): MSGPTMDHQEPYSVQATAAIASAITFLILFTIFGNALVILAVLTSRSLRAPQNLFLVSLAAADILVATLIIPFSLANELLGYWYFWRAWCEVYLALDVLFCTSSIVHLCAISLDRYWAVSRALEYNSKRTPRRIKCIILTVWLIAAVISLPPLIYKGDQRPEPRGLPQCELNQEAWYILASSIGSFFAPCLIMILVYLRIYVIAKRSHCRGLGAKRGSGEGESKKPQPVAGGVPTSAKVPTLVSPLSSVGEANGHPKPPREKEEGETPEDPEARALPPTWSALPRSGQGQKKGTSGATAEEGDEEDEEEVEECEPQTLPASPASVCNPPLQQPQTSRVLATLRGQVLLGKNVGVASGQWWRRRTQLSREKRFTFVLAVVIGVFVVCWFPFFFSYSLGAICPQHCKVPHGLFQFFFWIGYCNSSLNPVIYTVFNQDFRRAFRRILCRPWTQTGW
T1 sequence (P22909 whole entry): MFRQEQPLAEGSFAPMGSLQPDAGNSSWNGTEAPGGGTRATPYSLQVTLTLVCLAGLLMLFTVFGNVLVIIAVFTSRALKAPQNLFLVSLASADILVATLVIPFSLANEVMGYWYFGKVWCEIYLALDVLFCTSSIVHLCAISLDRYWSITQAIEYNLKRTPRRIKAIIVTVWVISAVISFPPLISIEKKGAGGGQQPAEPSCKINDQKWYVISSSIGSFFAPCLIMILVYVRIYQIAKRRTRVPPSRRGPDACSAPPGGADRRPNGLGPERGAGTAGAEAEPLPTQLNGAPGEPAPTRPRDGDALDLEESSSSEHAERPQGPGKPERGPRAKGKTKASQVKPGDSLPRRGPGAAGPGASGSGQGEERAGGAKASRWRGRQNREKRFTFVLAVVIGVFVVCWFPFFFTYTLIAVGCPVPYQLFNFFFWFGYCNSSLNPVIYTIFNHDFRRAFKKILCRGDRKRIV
Procedure, shortened: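 Competition binding on rat cortex with [³H]idazoxan (7 nM, about K_D) against a wide test range run in duplicate. Incubation was 30 min at 27 °C in 50 mM Tris-HCl, 5 mM CaCl₂, 0.1% ascorbate and 10 mM pargyline. Assays were ended by rapid filtration and read by scintillation. Values are pK_i or pIC₅₀, mean of n ≥ 3.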

Oryctolagus cuniculus [6] = species: Oryctolagus cuniculus; assay: Binding affinity against 5-hydroxytryptamine 1D receptor using rabbit saphenous vein assay.; assay type: tissue-based
Procedure, shortened: (§1)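 Male New Zealand White rabbit saphenous vein rings (4–5 mm) in Krebs–Henseleit at 37 °C, pH 7.4, gassed with 95% O₂:5% CO₂, under 2 g passive force. Tissues got 30 min pargyline (500 μM) and phenoxybenzamine (0.3 μM), then were washed and checked with 1 μM 5-HT. A cumulative 5-HT curve was followed 60 min later by a test agonist curve. Potency is p[A₅₀]; α is test max/5-HT max; n ≥ 3.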

[7] = target: D(1A) dopamine receptor (Homo sapiens) (UniProt P21728); assay: Binding affinity was evaluated by Dopamine receptor D1 agonism in the calf striatum by displacing SCH 23390; assay type: tissue-based; settings: Oryctolagus cuniculus
[8] = target: Serotonin 3 (5-HT3) receptor (Homo sapiens) (UniProt P46098+A5X5Y0+O95264+Q70Z44+Q8WXA8); assay: Binding affinity against 5-hydroxytryptamine 3 receptor […]; assay type: cell-based; settings: Oryctolagus cuniculus
Oryctolagus cuniculus [9] = species: Oryctolagus cuniculus; assay: Binding affinity against 5-hydroxytryptamine 1 receptor using rabbit saphenous vein assay.; assay type: tissue-based
Procedure, shortened: as §1

[10] = target: Beta-2 adrenergic receptor (Canis lupus familiaris) (UniProt P54833); assay: Binding affinity towards Beta adrenergic receptor
Chain of Beta-2 adrenergic receptor (Canis lupus familiaris) (P54833 whole entry, looked up): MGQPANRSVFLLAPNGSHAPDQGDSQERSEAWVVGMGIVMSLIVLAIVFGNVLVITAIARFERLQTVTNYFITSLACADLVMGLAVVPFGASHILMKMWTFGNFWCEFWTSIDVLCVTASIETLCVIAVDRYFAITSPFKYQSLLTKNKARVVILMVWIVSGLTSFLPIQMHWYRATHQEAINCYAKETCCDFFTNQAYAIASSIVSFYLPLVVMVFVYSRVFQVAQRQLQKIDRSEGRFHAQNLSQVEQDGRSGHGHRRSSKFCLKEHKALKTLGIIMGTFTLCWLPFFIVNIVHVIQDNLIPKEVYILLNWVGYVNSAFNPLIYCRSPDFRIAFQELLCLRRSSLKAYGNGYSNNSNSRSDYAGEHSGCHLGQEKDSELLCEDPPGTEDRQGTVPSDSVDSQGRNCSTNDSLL

Chain of Histamine H1 receptor (Homo sapiens) (P35367 whole entry): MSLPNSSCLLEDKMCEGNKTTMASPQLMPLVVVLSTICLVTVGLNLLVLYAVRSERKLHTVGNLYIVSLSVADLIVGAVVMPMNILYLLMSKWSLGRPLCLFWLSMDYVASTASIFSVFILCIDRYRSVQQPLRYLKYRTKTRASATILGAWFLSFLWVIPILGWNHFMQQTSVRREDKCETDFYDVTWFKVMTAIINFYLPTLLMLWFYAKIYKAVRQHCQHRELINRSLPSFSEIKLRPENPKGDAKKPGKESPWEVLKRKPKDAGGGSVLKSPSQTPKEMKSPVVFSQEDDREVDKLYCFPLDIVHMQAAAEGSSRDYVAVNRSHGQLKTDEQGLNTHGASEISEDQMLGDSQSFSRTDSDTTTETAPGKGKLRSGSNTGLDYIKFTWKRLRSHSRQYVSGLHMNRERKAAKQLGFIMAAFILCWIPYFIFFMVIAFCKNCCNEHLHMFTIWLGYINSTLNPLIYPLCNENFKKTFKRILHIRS
Chain of 5-hydroxytryptamine receptor 1D (Homo sapiens) (P28221 whole entry): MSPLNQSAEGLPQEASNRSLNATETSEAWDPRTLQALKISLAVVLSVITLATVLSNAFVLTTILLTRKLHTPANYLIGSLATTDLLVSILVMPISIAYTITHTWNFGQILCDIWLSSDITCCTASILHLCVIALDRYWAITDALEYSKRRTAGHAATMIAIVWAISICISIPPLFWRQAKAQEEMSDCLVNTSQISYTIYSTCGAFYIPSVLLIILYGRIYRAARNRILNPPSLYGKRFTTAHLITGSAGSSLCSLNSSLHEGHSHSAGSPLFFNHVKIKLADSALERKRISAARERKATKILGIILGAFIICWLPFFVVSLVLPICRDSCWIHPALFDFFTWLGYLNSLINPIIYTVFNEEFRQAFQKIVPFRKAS
Chain of D(1A) dopamine receptor (Homo sapiens) (P21728 whole entry): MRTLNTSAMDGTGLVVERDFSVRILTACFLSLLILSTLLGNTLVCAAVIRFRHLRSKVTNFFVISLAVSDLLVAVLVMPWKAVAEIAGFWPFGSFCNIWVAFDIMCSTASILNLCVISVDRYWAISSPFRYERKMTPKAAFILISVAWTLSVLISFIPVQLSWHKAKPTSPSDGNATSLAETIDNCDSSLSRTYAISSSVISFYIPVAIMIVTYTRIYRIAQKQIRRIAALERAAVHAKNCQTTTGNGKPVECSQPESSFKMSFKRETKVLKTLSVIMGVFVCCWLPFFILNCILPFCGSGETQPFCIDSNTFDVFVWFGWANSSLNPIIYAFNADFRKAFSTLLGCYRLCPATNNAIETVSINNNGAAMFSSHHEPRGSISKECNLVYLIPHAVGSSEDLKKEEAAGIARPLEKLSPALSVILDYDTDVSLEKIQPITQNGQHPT
Chain of D(1A) dopamine receptor (P18901 whole entry): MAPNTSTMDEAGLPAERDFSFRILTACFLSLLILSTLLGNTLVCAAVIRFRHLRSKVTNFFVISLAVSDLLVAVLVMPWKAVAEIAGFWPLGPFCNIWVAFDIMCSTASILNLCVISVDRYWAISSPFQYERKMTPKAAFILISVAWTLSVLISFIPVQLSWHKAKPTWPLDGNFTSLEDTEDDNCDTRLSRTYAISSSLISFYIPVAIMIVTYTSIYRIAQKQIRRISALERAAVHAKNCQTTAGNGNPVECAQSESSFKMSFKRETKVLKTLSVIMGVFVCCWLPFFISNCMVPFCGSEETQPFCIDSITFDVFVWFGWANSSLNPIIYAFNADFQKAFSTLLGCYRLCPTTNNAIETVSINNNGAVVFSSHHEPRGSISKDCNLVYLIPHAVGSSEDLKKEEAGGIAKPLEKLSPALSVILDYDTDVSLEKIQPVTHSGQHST

## CN(C)CCc1c[nH]c2ccc(C[C@H]3COC(=O)N3)cc12 [ZOLMITRIPTAN]
[1]
  p[A50]: 4.1
[2]
  p[A50]: 5.5
[3]
  p[A50]: 6.8
D(1A) dopamine receptor
  Kd: 0.3 nM
Oryctolagus cuniculus [4]
  p[A50]: 5.3
[5]
  Kd: 7 nM
Oryctolagus cuniculus [6]
  p[A50]: < 4.5
[7]
  p[A50]: < 4
[8]
  p[A50]: < 4.5
Oryctolagus cuniculus [9]
  p[A50]: 6.8
[10]
  p[A50]: < 4
